Experiments:
OVCAR-3 = assay: Growth inhibition of human OVCAR3 cells after 48 hrs by sulforhodamine B assay; format: functional; conditions: OVCAR-3, 48 h
In short: (§1)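 NCI 60-cell-line screen. Compounds tested at five 10-fold dilutions from 10^-4 to 10^-8 M. Cells exposed for the last 48 h of a 72 h incubation, growth estimated by sulforhodamine B protein assay. GI50 is the concentration giving 50% growth inhibition. Values beyond the tested range are expressed as greater or lesser than the extreme concentration.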

SK-MEL-2 = assay: Growth inhibition of human SK-MEL-2 cells after 48 hrs by sulforhodamine B assay; format: functional; conditions: SK-MEL-2, 48 h
[1] = Growth inhibition of human SF295 cells after 48 hrs by sulforhodamine B assay; format: functional; conditions: SF-295, 48 h
M14 = assay: Growth inhibition of human M14 cells after 48 hrs by sulforhodamine B assay; format: functional; conditions: M14, 48 h; in short: as §1
[2] = Growth inhibition of human SF539 cells after 48 hrs by sulforhodamine B assay; format: functional; conditions: SF-539, 48 h
NCI-H23 = assay: Growth inhibition of human NCI-H23 cells after 48 hrs by sulforhodamine B assay; format: functional; conditions: NCI-H23, 48 h; in short: as §1
PC-3 = assay: Growth inhibition of human PC3 cells after 48 hrs by sulforhodamine B assay; format: functional; conditions: PC-3, 48 h
SK-MEL-28 = assay: Growth inhibition of human SK-MEL-28 cells after 48 hrs by sulforhodamine B assay; format: functional; conditions: SK-MEL-28, 48 h
MT4 = assay: Antiproliferative activity against human MT4 cells after 96 hrs by MTT assay; format: functional, cell-based; conditions: MT4, 96 h
In short: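 Exponentially growing MT-4 cells (CD4+ human T-cells carrying integrated HTLV-1 genome), seeded at 1×10^5 cells/mL in RPMI-1640 with 10% FCS and antibiotics. Serial dilutions of compound (DMSO stock 100 mM, diluted in medium), 37 °C, 5% CO₂, 96 h. Viability read by MTT. 50% inhibition versus untreated controls by linear regression. Mean ± SD of three independent determinations.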

HOP-62 = assay: Growth inhibition of human HOP62 cells after 48 hrs by sulforhodamine B assay; format: functional; conditions: HOP-62, 48 h; in short: as §1
HT-29 = assay: Growth inhibition of human HT-29 cells after 48 hrs by sulforhodamine B assay; format: functional; conditions: HT-29, 48 h; in short: as §1
MDA-MB-231 = assay: Growth inhibition of human MDA-MB-231 cells after 48 hrs by sulforhodamine B assay; format: functional; conditions: MDA-MB-231, 48 h; in short: as §1
SN12C = assay: Growth inhibition of human SN12C cells after 48 hrs by sulforhodamine B assay; format: functional
DU-145 = assay: Growth inhibition of human DU145 cells after 48 hrs by sulforhodamine B assay; format: functional; conditions: DU-145, 48 h; in short: as §1
KM12 = assay: Growth inhibition of human KM12 cells after 48 hrs by sulforhodamine B assay; format: functional; conditions: KM12, 48 h; in short: as §1
[3] = Growth inhibition of human NCI-ADR-RES cells after 48 hrs by sulforhodamine B assay; format: functional; in short: as §1
SK-OV-3 = assay: Growth inhibition of human SKOV3 cells after 48 hrs by sulforhodamine B assay; format: functional; conditions: SK-OV-3, 48 h
[4] = Growth inhibition of human Hs 578T cells after 48 hrs by sulforhodamine B assay; format: functional; in short: as §1
HCT-15 = assay: Growth inhibition of human HCT15 cells after 48 hrs by sulforhodamine B assay; format: functional; conditions: HCT-15, 48 h; in short: as §1
T47D = assay: Growth inhibition of human T47D cells after 48 hrs by sulforhodamine B assay; format: functional
MCF7 = assay: Growth inhibition of human MCF7 cells after 48 hrs by sulforhodamine B assay; format: functional; conditions: MCF7, 48 h; in short: as §1
SF-268 = assay: Growth inhibition of human SF268 cells after 48 hrs by sulforhodamine B assay; format: functional; conditions: SF-268, 48 h
SNB-19 = assay: Growth inhibition of human SNB19 cells after 48 hrs by sulforhodamine B assay; format: functional; conditions: SNB-19, 48 h
SR = assay: Growth inhibition of human SR cells after 48 hrs by sulforhodamine B assay; format: functional
SNB-75 = assay: Growth inhibition of human SNB75 cells after 48 hrs by sulforhodamine B assay; format: functional; conditions: SNB-75, 48 h
SK-MEL-5 = assay: Growth inhibition of human SK-MEL-5 cells after 48 hrs by sulforhodamine B assay; format: functional; conditions: SK-MEL-5, 48 h
A498 = assay: Growth inhibition of human A498 cells after 48 hrs by sulforhodamine B assay; format: functional; conditions: A498, 48 h; in short: as §1
U-251 = assay: Growth inhibition of human U251 cells after 48 hrs by sulforhodamine B assay; format: functional; conditions: U-251, 48 h
MDA-MB-468 = assay: Growth inhibition of human MDA-MB-468 cells after 48 hrs by sulforhodamine B assay; format: functional; conditions: MDA-MB-468, 48 h; in short: as §1
NCI-H226 = assay: Growth inhibition of human NCI-H226 cells after 48 hrs by sulforhodamine B assay; format: functional; conditions: NCI-H226, 48 h; in short: as §1
IGROV-1 = assay: Growth inhibition of human IGROV1 cells after 48 hrs by sulforhodamine B assay; format: functional; conditions: IGROV-1, 48 h; in short: as §1
K562 = assay: Growth inhibition of human K562 cells after 48 hrs by sulforhodamine B assay; format: functional; conditions: K562, 48 h; in short: as §1
HL-60(TB) = assay: Growth inhibition of human HL-60(TB) cells after 48 hrs by sulforhodamine B assay; format: functional; conditions: HL-60, 48 h
In short: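 NCI 60-cell-line screen, HL-60(TB) included. Compound given at five 10-fold dilutions from 10^-4 to 10^-8 M. Cells exposed for the last 48 h of a 72 h incubation. Growth or viability estimated by sulforhodamine B protein assay. GI50 is the concentration giving 50% growth inhibition. Values outside the tested range are reported as greater or less than the highest or lowest concentration.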

[5] = Growth inhibition of human MOLT4 cells after 48 hrs by sulforhodamine B assay; format: functional; conditions: MOLT-4, 48 h; in short: as §1
HCT-116 = assay: Growth inhibition of human HCT116 cells after 48 hrs by sulforhodamine B assay; format: functional; conditions: HCT-116, 48 h; in short: as §1
CAKI-1 = assay: Growth inhibition of human CAKI-1 cells after 48 hrs by sulforhodamine B assay; format: functional; conditions: CAKI-1, 48 h; in short: as §1
A549 = assay: Growth inhibition of human A549 cells after 48 hrs by sulforhodamine B assay; format: functional; conditions: A549, 48 h; in short: as §1
SW-620 = assay: Growth inhibition of human SW620 cells after 48 hrs by sulforhodamine B assay; format: functional; conditions: SW-620, 48 h
[6] = Growth inhibition of human RXF393 cells after 48 hrs by sulforhodamine B assay; format: functional; conditions: RXF 393, 48 h
[7] = Growth inhibition of human COLO205 cells after 48 hrs by sulforhodamine B assay; format: functional; conditions: COLO 205, 48 h; in short: as §1
[8] = Growth inhibition of human RPMI8226 cells after 48 hrs by sulforhodamine B assay; format: functional; conditions: RPMI-8226, 48 h
NCI-H460 = assay: Growth inhibition of human NCI-H460 cells after 48 hrs by sulforhodamine B assay; format: functional; conditions: NCI-H460, 48 h; in short: as §1
MDA-MB-435 = assay: Growth inhibition of human MDA-MB-435 cells after 48 hrs by sulforhodamine B assay; format: functional; conditions: MDA-MB-435, 48 h; in short: as §1
786-0 = assay: Growth inhibition of human 786-0 cells after 48 hrs by sulforhodamine B assay; format: functional; conditions: 786-0, 48 h; in short: as §1
[9] = Growth inhibition of human HOP92 cells after 48 hrs by sulforhodamine B assay; format: functional; conditions: HOP-92, 48 h; in short: as §1
NCI-H322M = assay: Growth inhibition of human NCI-H322M cells after 48 hrs by sulforhodamine B assay; format: functional; in short: as §1
UACC-62 = assay: Growth inhibition of human UACC62 cells after 48 hrs by sulforhodamine B assay; format: functional; conditions: UACC-62, 48 h

For `COc1ccc(-c2[nH]c3ccc(OC)cc3c2C=C(C#N)C#N)cc1`, which GI50 (OVCAR-3) is on record?
The GI50 was 424 nM.

And the GI50 (SK-MEL-2)?
The GI50 was 5900 nM.

And the GI50 [1]?
Its GI50 is 306 nM.

And the GI50 (M14)?
The GI50 was 308 nM.

What about the GI50 [2] of the same compound?
The GI50 was 774 nM.

What about the GI50 (NCI-H23) of the same compound?
Its GI50 is 2000 nM.

And the GI50 (PC-3)?
The GI50 was 342 nM.

What about the GI50 (SK-MEL-28) of the same compound?
The GI50 was 1700 nM.

What about the EC50 (MT4) of the same compound?
The EC50 was 300 nM.

And the GI50 (HOP-62)?
Its GI50 is 3300 nM.

And the GI50 (HT-29)?
The GI50 was 407 nM.

What about the GI50 (MDA-MB-231) of the same compound?
The GI50 was 1300 nM.

And the GI50 (SN12C)?
The GI50 was 15900 nM.

And the GI50 (DU-145)?
The GI50 was 917 nM.

And the GI50 (KM12)?
The GI50 was 590 nM.

What about the GI50 [3] of the same compound?
The GI50 was 403 nM.

What about the GI50 (SK-OV-3) of the same compound?
Its GI50 is 892 nM.

What about the GI50 [4] of the same compound?
Its GI50 is 513 nM.

What about the GI50 (HCT-15) of the same compound?
The GI50 was 778 nM.

And the GI50 (T47D)?
The GI50 was 2600 nM.

And the GI50 (MCF7)?
The GI50 was 385 nM.

What about the GI50 (SF-268) of the same compound?
Its GI50 is 1700 nM.

And the GI50 (SNB-19)?
The GI50 was 13700 nM.

What about the GI50 (SR) of the same compound?
Its GI50 is 152 nM.

What about the GI50 (SNB-75) of the same compound?
Its GI50 is 593 nM.

What about the GI50 (SK-MEL-5) of the same compound?
The GI50 was 324 nM.

What about the GI50 (A498) of the same compound?
The GI50 was 75 nM.

What about the GI50 (U-251) of the same compound?
Its GI50 is 635 nM.

What about the GI50 (MDA-MB-468) of the same compound?
Its GI50 is 503 nM.

And the GI50 (NCI-H226)?
Its GI50 is 1500 nM.

And the GI50 (IGROV-1)?
Its GI50 is 5800 nM.

What about the GI50 (K562) of the same compound?
The GI50 was 345 nM.

And the GI50 (HL-60(TB))?
Its GI50 is 363 nM.

What about the GI50 [5] of the same compound?
The GI50 was 369 nM.

And the GI50 (HCT-116)?
The GI50 was 487 nM.

What about the GI50 (CAKI-1) of the same compound?
Its GI50 is 392 nM.

And the GI50 (A549)?
The GI50 was 3800 nM.

What about the GI50 (SW-620) of the same compound?
Its GI50 is 579 nM.

What about the GI50 [6] of the same compound?
Its GI50 is 5500 nM.

What about the GI50 [7] of the same compound?
The GI50 was 291 nM.

What about the GI50 [8] of the same compound?
Its GI50 is 5100 nM.

And the GI50 (NCI-H460)?
The GI50 was 472 nM.

What about the GI50 (MDA-MB-435) of the same compound?
Its GI50 is 122 nM.

And the GI50 (786-0)?
Its GI50 is 14300 nM.

What about the GI50 [9] of the same compound?
Its GI50 is 23000 nM.

What about the GI50 (NCI-H322M) of the same compound?
The GI50 was 380 nM.

What about the GI50 (UACC-62) of the same compound?
Its GI50 is 357 nM.

Source: ChEMBL document CHEMBL3616442, “Unconventional Knoevenagel-type indoles: Synthesis and cell-based studies for the identification of pro-apoptotic agents” (Eur J Med Chem, 2015)
